Compound activity as filed in PubChem.
V1R ag counter: V1a receptor agonism, counter-screen for OXTR agonists | CHO-V1R cells, Fluo-8 calcium fluorescence, agonist mode; 0% DMSO, 100% 3 nM vasopressin | hit rate 0.25% among 320,000 | P37288 | activation, % at 3 µM;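 active = activation above the mean activation of all tested compounds plus 3 SD, per screening run, cut at about 20% in these data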;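 also: signal is peak over basal fluorescence ratio across a 100 second FLIPR read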
OXTR agonist: activates the human oxytocin receptor | P30559 | CHO-OTR cells, Fluo-8 calcium fluorescence; normalized: DMSO 0%, oxytocin 100% | activation, % at 3 µM | hit rate 0.32% among 320,000;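 active = activation above the mean of all tested compounds plus 3 SD, cutoff set per screening run, cut at about 20% in these data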;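 also: peak over basal fluorescence ratio from a 100 s FLIPR kinetic read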
TRPN1 ag: agonists of zebrafish TRPN1 channel. HEK293 zebrafish TRPN1-YFP, Fluo-8 calcium fluorescence; 100% = response to 87 µM carbachol. activation, % at 3 µM. hit rate 0.18% among 220,000. AID 1424;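 active = activation above its plate's cutoff, the mean activation of test wells on that plate plus 3 SD, cut at about 19% in these data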;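 also: 0% = DMSO alone and 100% = 87 µM carbachol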
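Control set: carbachol 87 µM as high control, DMSO as low control; system: HEK293 stable line with zebrafish TRPN1-YFP; read-out: % activation versus carbachol response; detection: intracellular calcium fluorescence with Fluo-8; doses: single test compound dose, 3 µM nominal, 0.3% DMSO; schedule: dye 1 h 37 °C plus 30 min RT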
CRFR2-BP ag: CRF-BP/CRF-R2 complex agonism; hit rate 0.46% among 350,000; activation, % at 13.2 µM; HEK293 CRF-R2/CRF-BP, calcium dye fluorescence (FLIPR); percent of saturating CRF peptide response; AID 588473;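 active = activation of at least 50%, plus an integration ratio under a set limit after plate pattern correction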;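 also: plate controls were neutral control wells without compound for no effect and CRF at EC100 for full effect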
OXTR potentiator: potentiates the human oxytocin receptor response. CHO-OTR cells, Fluo-8 calcium fluorescence, potentiator mode; 0% = oxytocin EC15, 100% = EC100. activation, % at 3 µM. hit rate 0.061% among 320,000;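 active = activation above that plate's cutoff, the mean activation of tested compounds plus 3 SD, cut at about 6.6% in these data, passing the limit was not always enough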;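 also: 100% uses oxytocin at 75 nM as the full agonist control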
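System: human OTR in CHO cells; Also added: sub-maximal oxytocin, roughly EC15; Timing: compound 6 min at room temperature before oxytocin, 100 s read; Technique: Fluo-8 intracellular calcium fluorescence, ex 470-495, em 515-575 nm; Controls: oxytocin EC15 low and EC100 high; Replication: singlicate.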
TRPML3 agonist: activates the human TRPML3 channel; Q8TDD5; HEK293 TRPML3-YFP, Fluo-8 calcium fluorescence; 100% = the carbachol control signal; activation, % at 3 µM; hit rate 0.29% among 220,000;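 active = activation above its plate's cutoff, the mean activation of the plate's test wells plus 3 SD, cut at about 12% in these data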;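 also: 0% = DMSO only wells and 100% = carbachol wells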
Target sequence (Q8TDD5 whole entry, looked up): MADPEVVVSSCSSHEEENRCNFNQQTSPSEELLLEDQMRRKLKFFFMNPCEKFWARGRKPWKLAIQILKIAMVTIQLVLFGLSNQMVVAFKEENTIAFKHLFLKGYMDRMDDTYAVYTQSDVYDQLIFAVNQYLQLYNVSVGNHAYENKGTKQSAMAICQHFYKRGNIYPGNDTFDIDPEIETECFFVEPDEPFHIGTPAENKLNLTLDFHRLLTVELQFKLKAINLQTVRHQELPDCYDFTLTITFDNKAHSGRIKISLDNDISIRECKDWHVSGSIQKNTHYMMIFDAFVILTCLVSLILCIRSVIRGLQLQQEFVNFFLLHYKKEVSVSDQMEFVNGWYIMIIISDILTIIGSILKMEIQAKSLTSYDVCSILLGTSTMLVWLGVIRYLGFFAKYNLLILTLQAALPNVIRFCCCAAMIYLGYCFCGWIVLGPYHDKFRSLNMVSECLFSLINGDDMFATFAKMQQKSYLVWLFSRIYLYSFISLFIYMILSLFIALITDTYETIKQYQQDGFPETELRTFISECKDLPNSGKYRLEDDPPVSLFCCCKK
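Material: HEK293 cells stably carrying human TRPML3-YFP; compound dosing: single dose, 3 µM final nominal compound, 0.3% DMSO final; incubation: 1-h 37 °C dye load, 5-s basal, 120-s post-compound reads; technique: Fluo-8 intracellular calcium fluorescence, excitation 470-495 nm, emission 515-575 nm; read-out basis: percent activation from peak-to-basal fluorescence ratio, scaled between DMSO and carbachol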
An asterisk follows results filed as active. The list is not random: actives were taken first. Their share in the collection is about 0.85%.

Results for CCCN1C(=O)c2cccc3c(N4CCCCC4)ccc(c23)C1=O ?
V1R ag counter: 3; OXTR agonist: 5; TRPN1 ag: 23*; CRFR2-BP ag: 206*; OXTR potentiator: -4; TRPML3 agonist: 7

Results for CCN(CC)c1ccc(N=Cc2ccc(N(CC)CC)cc2O)cc1 ?
V1R ag counter: -1; OXTR agonist: -1; TRPN1 ag: -2; CRFR2-BP ag: 94*; OXTR potentiator: -6; TRPML3 agonist: -1

Results for O=C1S/C(=C/c2ccc(N3CCOCC3)o2)C(=O)N1Cc1c(F)cccc1Cl ?
V1R ag counter: 3; OXTR agonist: 6; TRPN1 ag: -1; CRFR2-BP ag: 84*; OXTR potentiator: -1; TRPML3 agonist: 1

How did CCC(Oc1cc(Cl)ccc1Cl)C(=O)NNC(=O)CCC(=O)O (configuration not stated) do in these assays?
V1R ag counter: 1; OXTR agonist: 1; TRPN1 ag: 0; CRFR2-BP ag: 0; OXTR potentiator: 11; TRPML3 agonist: 1

What do the screens show for `O=C(CCS(=O)(=O)c1ccc(Br)cc1)NCc1ccc(F)cc1`?
V1R ag counter: 1; OXTR agonist: 0; CRFR2-BP ag: -2; OXTR potentiator: -8

What do the screens show for `Cc1nc2sccn2c(=O)c1S(=O)(=O)Nc1cccc(Cl)c1C`?
V1R ag counter: 1; OXTR agonist: 3; CRFR2-BP ag: 57*; OXTR potentiator: -4

How did CCOc1ccccc1N1CCN(CC(=O)Nc2nccs2)CC1 do in these assays?
CRFR2-BP ag: 0

How did Cc1nc2ccccc2n1CCC(=O)O do in these assays?
V1R ag counter: -1; OXTR agonist: 1; TRPN1 ag: 0; CRFR2-BP ag: 0; OXTR potentiator: -4; TRPML3 agonist: 1

What do the screens show for `CN(C)c1ccc(/C=C/C(=O)c2c(O)c3ccccc3oc2=O)cc1`?
V1R ag counter: 8; OXTR agonist: 10; TRPN1 ag: 13; CRFR2-BP ag: 129*; OXTR potentiator: -8; TRPML3 agonist: 7

What do the screens show for `Cc1cccc(NC(=O)C(C)OC(=O)CNC(=O)C2CCCCC2)c1` (configuration not stated)?
CRFR2-BP ag: -1

What do the screens show for `CC1=CC2=C(C=O)C(=O)C(C)(O)C(O)C2=CO1` (configuration not stated)?
CRFR2-BP ag: -2

How did CCN(CC)c1ccc2c(c1)oc(=O)c1c(Cl)cc(=O)oc12 do in these assays?
V1R ag counter: 7; OXTR agonist: 8; TRPN1 ag: 0; CRFR2-BP ag: 223*; OXTR potentiator: -13; TRPML3 agonist: 1

Results for O=C(C1CC(=O)N(c2ccccc2)C1)N1CCN(c2ccccc2F)CC1 (configuration not stated) ?
V1R ag counter: 0; OXTR agonist: 0; CRFR2-BP ag: 0; OXTR potentiator: -11

Results for COc1ccccc1S(=O)(=O)N(C)C[C@H]1OCc2cn(nn2)CCCC(=O)N([C@@H](C)CO)C[C@@H]1C ?
CRFR2-BP ag: -1

Results for C(=Cc1nc2ccccc2o1)c1ccc2c(c1)OCO2 ?
CRFR2-BP ag: 6

What do the screens show for `COc1ccc(C(=O)NC(=S)NNC(=O)c2cccc(C)c2)cc1`?
V1R ag counter: 95*; OXTR agonist: 70*; CRFR2-BP ag: 131*; OXTR potentiator: -19

Results for COC(=O)c1cc2c([nH]c1=O)CCCC2=O ?
CRFR2-BP ag: 2

What do the screens show for `Cc1c(-n2cc(C(=O)c3ccccc3O)cc(C#N)c2=O)c(=O)n(-c2ccccc2)n1C`?
V1R ag counter: 2; OXTR agonist: 6; TRPN1 ag: 1; CRFR2-BP ag: 139*; OXTR potentiator: -8; TRPML3 agonist: 1

What do the screens show for `COc1ccc(C2CC(c3cccs3)=NN2c2ccc(C=O)cc2)cc1` (configuration not stated)?
V1R ag counter: 28*; OXTR agonist: 24*; TRPN1 ag: 29*; CRFR2-BP ag: 109*; OXTR potentiator: -9; TRPML3 agonist: 17*

What do the screens show for `O=C1CCC(=O)c2ccc3c4c(ccc1c24)CC3`?
CRFR2-BP ag: -3
